Columns and labels:
[1] = tested on: Rattus norvegicus; experiment: Tested for concentration required to reduce the food consumption by 20 % subcutaneously; type: functional
How it was run: (§1)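 Obese Zucker rats, 3-4 months old, trained to eat only 8 am-4 pm. Groups of 4 (2 male, 2 female), with one saline control group daily. Compound in saline with 10% DMSO, given sc on 3 consecutive days, typical doses 5.0-0.08 mg/kg (0.02-20 in some cases). Intake measured over the first 4 h. ED20 from regression of the linear portion of the dose-response curve.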

[2] = molecular target: Mu-type opioid receptor (Mus musculus) (UniProt P42866); experiment: Antagonistic activity towards morphine induced mu-opioid receptor by mouse writhing assay at 1.25 mg/kg subcutaneously; type: functional, organism-based; design: dose 1.25 mg/kg
How it was run: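 Mouse acetic acid writhing: 0.6% acetic acid ip, writhes counted for 10 min starting 5 min after injection. Agonist (morphine 1.25 mg/kg or U50,488 2.5 mg/kg) and antagonist given sc 20 min before acid. 5 mice/point, ≥5 doses varied 2-fold, each mouse used once. AD50 = antagonist dose reducing agonist-induced writhing inhibition to 50%.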

[3] = molecular target: Kappa-type opioid receptor (Mus musculus) (UniProt P33534); experiment: Antagonist activity towards U50 488 induced kappa opioid receptor by mouse writhing assay at 2.5 mg/kg subcutaneously; type: functional, organism-based; design: dose 2.5 mg/kg
How it was run: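 Mouse acetic acid writhing: 0.6% acetic acid ip, writhes counted for 10 min starting 5 min after injection. 5 mice/point, ≥5 doses varied 2-fold, each mouse used once. AD50 = antagonist dose reducing agonist-induced writhing inhibition to 50%.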

[4] = molecular target: Kappa-type opioid receptor (Rattus norvegicus) (UniProt P34975); experiment: Antagonism of bremazocine induced kappa receptor diuresis in rats at a concentration of 0.08 mg/kg subcutaneously; type: functional, organism-based; design: dose 0.08 mg/kg
How it was run: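 Male Long-Evans hooded rats (350-500 g), reused no more than twice weekly. Bremazocine 0.08 mg/kg sc, test antagonist sc on the opposite side without delay. Rats housed in metabolism cages; urine volume recorded at 2 and 5 h. 3 rats/dose, doses varied 2-fold. AD50 = dose reducing cumulative 5-h induced urination by 50%.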

[5] = molecular target: Kappa-type opioid receptor (Cavia porcellus, UniProt P41144); experiment: Binding affinity towards kappa opioid receptor by displacement of [3H]EKC in guinea pig cortical tissue
How it was run: (§2)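 Radioligand displacement. Kappa: [3H]EKC, guinea pig cortex, with fentanyl and DADL added to block mu/delta binding. Delta: [3H]DADL, rat brain homogenate.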

[6] = molecular target: Mu-type opioid receptor (Rattus norvegicus, UniProt P33535); experiment: Binding affinity towards mu-opioid receptor by the displacement of [3H]Nal in rat brain homogenates; type: tissue-based
[7] = tested on: Rattus norvegicus; experiment: Tested for concentration required to reduce the food consumption by 20 % subcutaneously; effect on feeding was minimal and not dose related; type: functional; conditions: sc; how it was run: as §1
[8] = molecular target: Delta-type opioid receptor (Rattus norvegicus, UniProt P33533); experiment: Binding affinity towards delta-opioid receptor by displacement of [3H]DADL in rat brain homogenates; type: tissue-based; how it was run: as §2
[9] = tested on: Rattus norvegicus; experiment: Tested for concentration required to reduce the food consumption by 20 % subcutaneously; The maximum effect achievedwas approximately 20% and not dose related; type: functional; conditions: sc; how it was run: as §1
[10] = Rattus norvegicus, sc, read-out: ED50

Sequence of Mu-type opioid receptor (Mus musculus) (P42866 whole entry): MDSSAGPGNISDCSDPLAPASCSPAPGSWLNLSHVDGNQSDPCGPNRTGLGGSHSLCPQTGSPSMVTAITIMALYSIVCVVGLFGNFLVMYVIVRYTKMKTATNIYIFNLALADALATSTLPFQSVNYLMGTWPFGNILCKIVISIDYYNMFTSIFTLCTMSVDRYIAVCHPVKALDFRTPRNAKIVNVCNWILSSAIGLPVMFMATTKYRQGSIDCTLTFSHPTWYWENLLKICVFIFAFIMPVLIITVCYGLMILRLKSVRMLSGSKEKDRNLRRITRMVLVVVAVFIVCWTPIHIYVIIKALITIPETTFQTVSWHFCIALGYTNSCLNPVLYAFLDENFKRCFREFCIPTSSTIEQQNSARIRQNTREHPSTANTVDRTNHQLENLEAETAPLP
Sequence of Kappa-type opioid receptor (Rattus norvegicus) (P34975 whole entry): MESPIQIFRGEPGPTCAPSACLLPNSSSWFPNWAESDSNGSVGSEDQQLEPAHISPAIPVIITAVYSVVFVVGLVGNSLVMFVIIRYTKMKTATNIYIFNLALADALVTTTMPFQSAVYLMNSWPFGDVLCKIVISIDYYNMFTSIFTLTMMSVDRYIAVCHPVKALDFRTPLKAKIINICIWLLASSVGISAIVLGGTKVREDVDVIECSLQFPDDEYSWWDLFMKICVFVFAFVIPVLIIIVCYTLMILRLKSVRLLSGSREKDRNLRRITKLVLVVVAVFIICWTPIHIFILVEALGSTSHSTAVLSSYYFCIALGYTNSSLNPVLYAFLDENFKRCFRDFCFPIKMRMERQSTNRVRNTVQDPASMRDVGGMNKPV
Sequence of Mu-type opioid receptor (P33535 whole entry): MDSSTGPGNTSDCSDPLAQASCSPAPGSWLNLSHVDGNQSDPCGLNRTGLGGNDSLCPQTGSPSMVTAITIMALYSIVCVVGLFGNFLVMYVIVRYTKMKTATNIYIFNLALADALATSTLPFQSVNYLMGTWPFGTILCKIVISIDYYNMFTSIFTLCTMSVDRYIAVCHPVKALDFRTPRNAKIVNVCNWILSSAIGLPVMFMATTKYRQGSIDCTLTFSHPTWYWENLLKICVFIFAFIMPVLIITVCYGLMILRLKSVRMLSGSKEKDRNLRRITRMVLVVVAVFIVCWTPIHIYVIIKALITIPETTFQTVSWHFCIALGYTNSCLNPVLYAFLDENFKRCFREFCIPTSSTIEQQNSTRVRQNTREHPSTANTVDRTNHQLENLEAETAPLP
Sequence of Kappa-type opioid receptor (Mus musculus) (P33534 whole entry): as the sequence (P34975 whole entry) above, with E11D, A17S, P51S, V308A counted along it
Sequence of Kappa-type opioid receptor (P41144 whole entry): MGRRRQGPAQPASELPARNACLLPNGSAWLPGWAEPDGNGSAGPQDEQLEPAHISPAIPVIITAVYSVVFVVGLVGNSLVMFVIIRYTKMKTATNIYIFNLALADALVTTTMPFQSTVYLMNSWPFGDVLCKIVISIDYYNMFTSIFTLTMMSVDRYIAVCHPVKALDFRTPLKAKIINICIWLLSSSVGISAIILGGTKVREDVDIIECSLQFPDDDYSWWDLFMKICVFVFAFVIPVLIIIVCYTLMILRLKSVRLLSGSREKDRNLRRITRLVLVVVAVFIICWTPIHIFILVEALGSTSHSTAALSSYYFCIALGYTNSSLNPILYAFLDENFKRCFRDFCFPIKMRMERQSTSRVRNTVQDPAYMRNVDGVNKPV
Sequence of Delta-type opioid receptor (P33533 whole entry): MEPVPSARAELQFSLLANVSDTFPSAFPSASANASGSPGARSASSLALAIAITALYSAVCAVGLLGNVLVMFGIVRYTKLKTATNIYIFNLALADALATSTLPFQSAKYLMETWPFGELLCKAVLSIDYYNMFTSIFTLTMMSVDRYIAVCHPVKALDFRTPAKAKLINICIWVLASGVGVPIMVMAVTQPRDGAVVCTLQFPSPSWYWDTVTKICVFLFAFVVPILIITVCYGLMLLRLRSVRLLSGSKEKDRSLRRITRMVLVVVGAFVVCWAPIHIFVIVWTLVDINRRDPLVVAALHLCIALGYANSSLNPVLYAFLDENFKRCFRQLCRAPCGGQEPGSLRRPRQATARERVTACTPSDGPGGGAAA

Compound `C[C@H]1CN(CCC(O)C2CCCCC2)CC[C@@]1(C)c1cccc(O)c1` (some centres not stated) has an ED50 [1, 10] of 0.05 mg/kg, an AD50 [2] of 0.07 mg/kg and an AD50 [3] of 0.14 mg/kg. It also gave an AD50 [4] of 0.49 mg/kg, a Ki [5] of 4.8 nM and a Ki [6] of 0.29 nM.

`C[C@H]1CN(CCCc2cccs2)CC[C@@]1(C)c1cccc(O)c1` (stereo in doubt; 29) showed an AD50 [2] of 0.22 mg/kg and an AD50 [4] of 1 mg/kg.

`C[C@H]1CN(CCCC2CCCCC2)CC[C@@]1(C)c1cccc(O)c1` showed an ED50 [1, 10] of 0.12 mg/kg, an AD50 [2] of 0.35 mg/kg and an AD50 [3] of 0.19 mg/kg. For the same compound, the AD50 [4] was 1 mg/kg, the Ki [5] was 2.3 nM and the Ki [6] was 0.49 nM.

With `C[C@@H]1CN(CC[C@H](O)C2CCCCC2)CC[C@]1(C)c1cccc(O)c1` the ED50 [1, 10] was 0.11 mg/kg, the AD50 [2] was 0.13 mg/kg and the AD50 [3] was 0.24 mg/kg. For the same compound, the AD50 [4] was 1.6 mg/kg and the Ki [5] was 6.5 nM.

For `CC(C)CCCCN1CC[C@](C)(c2cccc(O)c2)[C@H](C)C1`, the ED50 [1, 10] was 0.14 mg/kg, the AD50 [2] was 0.35 mg/kg and the AD50 [3] was 0.89 mg/kg. The AD50 [4] was 4.75 mg/kg, the Ki [5] was 3.04 nM and the Ki [6] was 1.36 nM.

`CC(C)CCCN1CC[C@@](C)(c2cccc(O)c2)[C@@H](C)C1` was tested, and the ED50 [1, 10] was 2.1 mg/kg, the AD50 [2] was 0.11 mg/kg and the AD50 [3] was 0.073 mg/kg. It also gave an AD50 [4] of 0.39 mg/kg, a Ki [5] of 9.6 nM and a Ki [6] of 0.29 nM.

`C[C@H]1CN(CCC2CCCC2)CC[C@@]1(C)c1cccc(O)c1` was tested, and the ED50 [1, 10] was 0.34 mg/kg, the AD50 [2] was 0.14 mg/kg and the AD50 [3] was 0.22 mg/kg. For the same compound, the AD50 [4] was 0.67 mg/kg, the Ki [5] was 7.2 nM and the Ki [6] was 2.3 nM.

With `CC(C)CCN1CC[C@@](C)(c2cccc(O)c2)[C@@H](C)C1` the ED50 [1, 10] was > 20 mg/kg, the AD50 [2] was 0.87 mg/kg and the AD50 [3] was 0.62 mg/kg. For the same compound, the AD50 [4] was 4.5 mg/kg, the Ki [5] was 70 nM and the Ki [6] was 32 nM.

`C[C@H]1CN(CCC(O)c2ccccc2)CC[C@@]1(C)c1cccc(O)c1` (some centres not stated) showed an ED50 [1, 10] of 0.5 mg/kg, an AD50 [2] of 0.05 mg/kg and an AD50 [3] of 0.92 mg/kg. For the same compound, the AD50 [4] was 2.5 mg/kg and the Ki [6] was 1 nM.

For `C[C@H]1CN(CCCC2CCCC2)CC[C@@]1(C)c1cccc(O)c1`, the ED50 [1, 10] was 1.2 mg/kg, the AD50 [2] was 0.12 mg/kg and the AD50 [3] was 0.13 mg/kg. The AD50 [4] was 0.79 mg/kg, the Ki [5] was 3.4 nM and the Ki [6] was 0.37 nM.

`CC(C)CCCCN1CC[C@@](C)(c2cccc(O)c2)[C@@H](C)C1` (stereo in doubt; 21) gave an AD50 [2] of 0.58 mg/kg, an AD50 [3] of 0.24 mg/kg and an AD50 [4] of 0.39 mg/kg.

`CC(C)CCCCN1CC[C@@](C)(c2cccc(O)c2)[C@@H](C)C1` (stereo in doubt; 39) gave an AD50 [2] of 0.08 mg/kg, an AD50 [3] of 0.22 mg/kg and an AD50 [4] of 1.31 mg/kg.

With `C[C@@H]1CN(CC[C@@H](O)C2CCCCC2)CC[C@]1(C)c1cccc(O)c1` the ED50 [7] was > 1.25 mg/kg, the AD50 [2] was 0.52 mg/kg and the AD50 [3] was 0.52 mg/kg. For the same compound, the AD50 [4] was 5.2 mg/kg, the Ki [5] was 14.3 nM and the Ki [6] was 2.2 nM.

In the case of `C[C@H]1CN(CCCc2cccs2)CC[C@@]1(C)c1cccc(O)c1` (stereo in doubt; 41), the Ki [8] is reported as 10.3 nM and the ED50 [1] is reported as 0.11 mg/kg.

`CCCCCCN1CC[C@@](C)(c2cccc(O)c2)[C@@H](C)C1` (stereo in doubt; 37) was tested, and the AD50 [2] was 0.26 mg/kg, the AD50 [3] was 0.22 mg/kg and the AD50 [4] was 0.86 mg/kg.

`C=C(C)CCCN1CC[C@@](C)(c2cccc(O)c2)[C@@H](C)C1` showed an ED50 [1, 10] of 0.29 mg/kg, an AD50 [2] of 0.077 mg/kg and an AD50 [3] of 0.095 mg/kg. The AD50 [4] was 0.39 mg/kg, the Ki [5] was 21 nM and the Ki [6] was 0.17 nM.

For `C[C@H]1CN(CCC(O)C2CCCC2)CC[C@@]1(C)c1cccc(O)c1` (some centres not stated), the ED50 [1, 10] was 0.09 mg/kg, the AD50 [2] was 0.04 mg/kg and the AD50 [3] was 0.08 mg/kg. For the same compound, the AD50 [4] was 0.99 mg/kg, the Ki [5] was 5.5 nM and the Ki [6] was 0.41 nM.

`C[C@@H]1CN(CCCc2cccs2)CC[C@]1(C)c1cccc(O)c1` was tested, and the ED50 [1, 10] was 0.4 mg/kg, the AD50 [2] was 0.24 mg/kg and the AD50 [3] was 0.65 mg/kg. The AD50 [4] was 1.66 mg/kg.

For `O=C1CC[C@@]2(O)[C@H]3Cc4ccc(O)c5c4[C@@]2(CCN3CC2CC2)[C@H]1O5` [NALTREXONE], the ED50 [9] was 1.7 mg/kg.

Compound `C[C@H]1CN(CCCc2ccsc2)CC[C@@]1(C)c1cccc(O)c1` has an ED50 [1, 10] of 0.06 mg/kg, an AD50 [2] of 0.12 mg/kg and an AD50 [3] of 0.24 mg/kg. The AD50 [4] was 1.9 mg/kg.

Source: ChEMBL document CHEMBL1127053, “3,4-Dimethyl-4-(3-hydroxyphenyl)piperidines: opioid antagonists with potent anorectant activity” (J Med Chem, 1993)
